Results from PMC9322249 (Journal of Food and Drug Analysis, 2017).

Columns and labels:
[1] = Oxygen radical absorption capacity; settings: TEAC units; X = EO or compound
In short: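 Peroxyl radical (ROO) scavenging by the oils and individual components, following a published ORAC method, in triplicate. Data are mean ± SD, with significance by ANOVA/Tukey's HSD (p < 0.05).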

[2] = ABTS radical cation bleaching assay; settings: TEAC units; X = EO or compound
In short: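 ABTS radical cation (ABTS•+) bleaching by essential oils and their individual components, run in triplicate by a published method. Results are given as mean ± SD, compared by ANOVA with Tukey's HSD (p < 0.05).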

[3] = DPPH radical scavenging capacity; settings: TEAC units; X = EO or compound
In short: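 DPPH radical scavenging by essential oils and individual components, by a published method, in triplicate. Values are expressed as μmol TE/mL EO and given as mean ± SD, with ANOVA/Tukey's HSD at p < 0.05.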

Chelating power = settings: for ChP: EDTAE units, X = EO or compound
In short: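 Ferrous ion chelation by essential oils and their major components, by a published method, in triplicate. Results are expressed as EDTA equivalents per volume of EO, mean ± SD, with ANOVA/Tukey's HSD (p < 0.05).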

Reducing power = settings: AAE units; X = EO or compound
In short: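 Reduction of potassium ferricyanide by the oils and individual components, by a published method, in triplicate. Results are reported as ascorbic acid equivalents per volume of EO, mean ± SD, with ANOVA/Tukey's HSD (p < 0.05).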

[4] = Thiobarbituric acid reactive substances; settings: for TBARS: BHTE units, X = EO or compound
In short: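 TBARS formation by oxidation measured in soybean lecithin homogenate as lipid-rich medium, by a published method, in triplicate. Values are expressed as μmol BHTE/mL EO, mean ± SD, with ANOVA/Tukey's HSD (p < 0.05).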

SMILES	ORAC [1]	ABTS [2]	DPPH [3]	Chelating power (ChP), result in words (Chelating power)	ChP (Chelating power)	RdP (Reducing power)	TBARS [4]	TBARS antioxidant activity, result in words [4]
CC1=CC=C(C(C)C)CC1 [α-terpinene]	0.4 ± 0.0 μmol TE/μL X	24.6 ± 1.2 μmol TE/mL X	1.7 ± 0.1 μmol TE/mL X	high chelating activity	385.6 ± 29.0 μmol EDTAE/mL X	11,531.4 ± 637.1 μmol AAE/L X	N/D (Activity lower than 0.05 units at a maximum assay concentration of 100 mM)	
CC1=CCC(C(C)C)=CC1 [γ-terpinene]	1.1 ± 0.1 μmol TE/μL X	15.6 ± 0.7 μmol TE/mL X	2.1 ± 0.1 μmol TE/mL X		2.0 ± 0.1 μmol EDTAE/mL X	1990.6 ± 160.2 μmol AAE/L X	273.2 ± 24.4 μmol BHTE/mL X	strong TBARS antioxidant activity
C=CC(=C)CCC=C(C)C [Myrcene]	N/D (Activity lower than 0.05 units at a maximum assay concentration of 100 mM)	N/D (Activity lower than 0.05 units at a maximum assay concentration of 100 mM)	N/D (Activity lower than 0.05 units at a maximum assay concentration of 100 mM)		14.4 ± 1.0 μmol EDTAE/mL X	N/D (Activity lower than 0.05 units at a maximum assay concentration of 100 mM)	N/D (Activity lower than 0.05 units at a maximum assay concentration of 100 mM)	
C=C1C2CCC(C2)C1(C)C (stereo not drawn) [Camphene]	N/D (Activity lower than 0.05 units at a maximum assay concentration of 100 mM)	0.8 ± 0.0 μmol TE/mL X	N/D (Activity lower than 0.05 units at a maximum assay concentration of 100 mM)		9.9 ± 0.7 μmol EDTAE/mL X	3238.9 ± 157.4 μmol AAE/L X	N/D (Activity lower than 0.05 units at a maximum assay concentration of 100 mM)	
CC12CCC(CC1)C(C)(C)O2 [1,8-Cineole]	N/D (Activity lower than 0.05 units at a maximum assay concentration of 100 mM)	0.2 ± 0.0 μmol TE/mL X	N/D (Activity lower than 0.05 units at a maximum assay concentration of 100 mM)		6.7 ± 0.4 μmol EDTAE/mL X	N/D (Activity lower than 0.05 units at a maximum assay concentration of 100 mM)	N/D (Activity lower than 0.05 units at a maximum assay concentration of 100 mM)	
CC1=CCC(O)(C(C)C)CC1 (stereo not drawn) [Terpinen-4-ol]	2.2 ± 0.1 μmol TE/μL X	1.8 ± 0.1 μmol TE/mL X	0.3 ± 0.0 μmol TE/mL X		10.3 ± 0.7 μmol EDTAE/mL X	N/D (Activity lower than 0.05 units at a maximum assay concentration of 100 mM)	50.2 ± 10.6 μmol BHTE/mL X	
CC1=CCC2CC1C2(C)C (stereo not drawn) [α-Pinene]	0.2 ± 0.0 μmol TE/μL X	N/D (Activity lower than 0.05 units at a maximum assay concentration of 100 mM)	0.1 ± 0.0 μmol TE/mL X		104.8 ± 7.0 μmol EDTAE/mL X	N/D (Activity lower than 0.05 units at a maximum assay concentration of 100 mM)	16.3 ± 0.5 μmol BHTE/mL X	
C=C1CCC2CC1C2(C)C (stereo not drawn) [β-Pinene]	N/D (Activity lower than 0.05 units at a maximum assay concentration of 100 mM)	0.7 ± 0.0 μmol TE/mL X	0.1 ± 0.0 μmol TE/mL X		11.7 ± 0.7 μmol EDTAE/mL X	N/D (Activity lower than 0.05 units at a maximum assay concentration of 100 mM)	28.9 ± 1.9 μmol BHTE/mL X	
Cc1ccc(C(C)C)cc1O [Carvacrol]	2.8 ± 0.1 μmol TE/μL X	7804.4 ± 268.1 μmol TE/mL X	34.9 ± 2.5 μmol TE/mL X		N/D (Activity lower than 0.05 units at a maximum assay concentration of 100 mM)	3239.6 ± 143.0 μmol AAE/L X	600.7 ± 102.2 μmol BHTE/mL X	
CC1=CC[C@@H](C(C)(C)O)CC1 [α-Terpineol]	1.9 ± 0.1 μmol TE/μL X	1.1 ± 0.1 μmol TE/mL X	N/D (Activity lower than 0.05 units at a maximum assay concentration of 100 mM)		29.9 ± 1.9 μmol EDTAE/mL X	N/D (Activity lower than 0.05 units at a maximum assay concentration of 100 mM)	15.6 ± 0.5 μmol BHTE/mL X	
C=CC(C)(CCC=C(C)C)OC(C)=O (stereo not drawn) [linalyl acetate]	1.0 ± 0.1 μmol TE/μL X	0.3 ± 0.0 μmol TE/mL X	N/D (Activity lower than 0.05 units at a maximum assay concentration of 100 mM)	high ChP	125.7 ± 9.4 μmol EDTAE/mL X	N/D (Activity lower than 0.05 units at a maximum assay concentration of 100 mM)	19.6 ± 0.6 μmol BHTE/mL X	
CC(C)C12CCC(C)(O)C1C2 (stereo not drawn) [Sabinene hydrate]	0.3 ± 0.0 μmol TE/μL X	3.2 ± 0.2 μmol TE/mL X	N/D (Activity lower than 0.05 units at a maximum assay concentration of 100 mM)		44.9 ± 3.7 μmol EDTAE/mL X	N/D (Activity lower than 0.05 units at a maximum assay concentration of 100 mM)	97.2 ± 4.2 μmol BHTE/mL X	
CC1(C)C2CCC1(C)C(O)C2 (stereo not drawn) [Borneol]	N/D (Activity lower than 0.05 units at a maximum assay concentration of 100 mM)	N/D (Activity lower than 0.05 units at a maximum assay concentration of 100 mM)	N/D (Activity lower than 0.05 units at a maximum assay concentration of 100 mM)		N/D (Activity lower than 0.05 units at a maximum assay concentration of 100 mM)	N/D (Activity lower than 0.05 units at a maximum assay concentration of 100 mM)	N/D (Activity lower than 0.05 units at a maximum assay concentration of 100 mM)	
C=C1CC/C=C(\C)CC[C@@H]2[C@@H]1CC2(C)C [β-Caryophyllene]	1.7 ± 0.1 μmol TE/μL X	N/D (Activity lower than 0.05 units at a maximum assay concentration of 100 mM)	N/D (Activity lower than 0.05 units at a maximum assay concentration of 100 mM)		31.6 ± 2.2 μmol EDTAE/mL X	N/D (Activity lower than 0.05 units at a maximum assay concentration of 100 mM)	76.5 ± 3.4 μmol BHTE/mL X	
